Assay results from different studies.
Protocols differ between the studies behind these lines.
SIRT6: NAD-dependent protein deacylase sirtuin-6 (SIRT6, Homo sapiens, UniProt Q8N6T7)
PBK: Lymphokine-activated killer T-cell-originated protein kinase (PBK, Homo sapiens, UniProt Q96KB5)
BRD7: Bromodomain-containing protein 7 (BRD7, Homo sapiens, UniProt Q9NPI1)
VRK1: Serine/threonine-protein kinase VRK1 (VRK1, Homo sapiens, UniProt Q99986)

| SMILES | target | read-out | action | technique | tested at | measurement | value |
| --- | --- | --- | --- | --- | --- | --- | --- |
| Cc1cnc(NC2CCOCC2)nc1-n1cnc(C(=O)NC(CN)c2cc(F)cc(Cl)c2)c1 (centres unmarked) | Angiopoietin-1 receptor (TEK, Homo sapiens, UniProt Q02763, R849W) | enzyme activity | inhibitor | radiometric | 1 µM | remaining activity | 100% |
| NC(=O)c1ccc(C(=O)NOCc2ccc(C(F)(F)F)c(Cl)c2)cc1 | SIRT6 | enzyme activity | inhibitor | fluorescence | 100 µM | inhibition | 90.4% |
| Nc1nonc1-n1cc(C(=O)N/N=C/c2ccc(C(F)(F)F)cc2[N+](=O)[O-])nn1 | SIRT6 | enzyme activity | inhibitor | fluorescence | 100 µM | remaining activity | 24.9% |
| Cc1ccc(C(=O)NCc2ccsc2)cc1C#Cc1cn(C(C)C)c2ncnc(N)c12 | [Pyruvate dehydrogenase (acetyl-transferring)] kinase isozyme 4, mitochondrial (PDK4, Homo sapiens, UniProt Q16654) | enzyme activity | inhibitor |  | 1 µM | activity vs control | 119% |
| Cc1ccc(C(=O)Nc2ccc(CN3CCN(C)CC3)c(C(F)(F)F)c2)cc1C#Cc1cnc2cccnn12 | Serine/threonine-protein kinase TNNI3K (TNNI3K, Homo sapiens, UniProt Q59H18) | cell-free assay |  |  | 23.5 nM | remaining signal | 50% |
| Cn1c2c(Cl)c(Cl)ccc2c2cc[nH]c(=O)c21 | PBK | thermal stability |  | DSF | 10 µM | ΔTm | -0.6 °C |
| Nc1ncnc2occ(-c3ccc(NC(=O)Nc4cc(C(F)(F)F)ccc4F)cc3)c12 | Mitogen-activated protein kinase 6 (MAPK6, Homo sapiens, UniProt Q16659) | cell-free assay | inhibitor |  | 20 µM | remaining signal | 100% |
| Nc1nonc1-n1cc(C(=O)N/N=C/c2ccc([N+](=O)[O-])cc2O)nn1 | SIRT6 | enzyme activity | inhibitor | fluorescence | 100 µM | remaining activity | 20.6% |
| Cc1cc(NC(=O)c2cccc3cc(-c4cccc5[nH]nc(N)c45)ccc23)ccc1F | Angiopoietin-1 receptor (TEK, Homo sapiens, UniProt Q02763) | enzyme activity | inhibitor |  | 0.1 µM | activity vs control | 96% |
| NS(=O)(=O)c1ccc(Nc2nc(-c3ccc(F)cc3)c3ccccc3n2)cc1 | BRD7 | binding |  | competition with immobilised ligand | 1 µM | remaining binding | 76% |
| NCCc1ccc(C(=O)NOCc2ccc(C(F)(F)F)cc2)cc1 | SIRT6 | enzyme activity | inhibitor | fluorescence | 100 µM | inhibition | 88.4% |
| Cn1c2c(c3ccc(Cl)c(Cl)c31)C(C#N)C1(CCOCC1)NC2=O (centres unmarked) | PBK | thermal stability |  | DSF | 10 µM | ΔTm | -0.4 °C |
| Nc1nonc1-n1cc(C(=O)N/N=C/c2ccc(O)cc2)nn1 | SIRT6 | enzyme activity | inhibitor | fluorescence | 100 µM | remaining activity | 34.5% |
| COc1ccc(Sc2ccc(CONC(=O)c3ccc(C(N)=O)cc3)cc2C(F)(F)F)cc1 | SIRT6 | enzyme activity | inhibitor | fluorescence | 100 µM | inhibition | 97.4% |
| O=C(Nc1ccc(S(=O)(=O)N2CCC(Cl)CC2)cc1)c1ccc([N+](=O)[O-])o1 | Voltage-dependent L-type calcium channel subunit alpha-1C (Cacna1c, Rattus norvegicus, UniProt P22002) | cell-free assay |  |  | 10 µM | inhibition | 6% |
| Cn1c2c(c3ccc(Cl)c(Cl)c31)C(C#N)C(C)(C)NC2=O (centres unmarked) | PBK | thermal stability |  | DSF | 10 µM | ΔTm | -0.6 °C |

| SMILES | target | read-out | action | technique | tested at | measurement | value |
| --- | --- | --- | --- | --- | --- | --- | --- |
| NC(=O)c1ccc(C(=O)NOCc2cccc(F)c2)cc1 | SIRT6 | enzyme activity | inhibitor | fluorescence | 100 µM | inhibition | 74.1% |
| Nc1nonc1-n1cc(C(=O)N/N=C/c2ccc(F)cc2)nn1 | SIRT6 | enzyme activity | inhibitor | fluorescence | 100 µM | remaining activity | 43% |
| CC(N)c1ccc(C(=O)NOCc2ccc(C(F)(F)F)cc2)cc1 (centres unmarked) | SIRT6 | enzyme activity | inhibitor | fluorescence | 100 µM | inhibition | 89.2% |
| Cc1cnc(Nc2ccc(OCCN3CCCC3)cc2)nc1Nc1cccc(S(=O)(=O)NC(C)(C)C)c1 | BRD7 | thermal stability |  | DSF | 10 µM | ΔTm | 0.22 °C |
| CCN1CCC2(CC1)NC(=O)c1c(c3ccc(Cl)c(Cl)c3n1C)C2C#N (racemic) | VRK1 | thermal stability |  | DSF | 10 µM | ΔTm | -0.4 °C |
| Nc1nonc1-n1cc(C(=O)N/N=C/c2ccccc2Cl)nn1 | SIRT6 | enzyme activity | inhibitor | fluorescence | 100 µM | remaining activity | 22.8% |
| CC1(C)NC(=O)c2[nH]c3c(Cl)c(Cl)ccc3c2C1C#N (centres unmarked) | VRK1 | thermal stability |  | DSF | 10 µM | ΔTm | 0.2 °C |
| NC(=O)c1ccc(C(=O)NOCc2ccc(Sc3ccc(N)cc3)c(C(F)(F)F)c2)cc1 | SIRT6 | enzyme activity | inhibitor | fluorescence | 100 µM | inhibition | 97.3% |
| CCC1(CC)NC(=O)c2c(c3ccc(Cl)c(Cl)c3n2C)C1C#N (centres unmarked) | PBK | thermal stability |  | DSF | 10 µM | ΔTm | 0 °C |
| Nc1nonc1-n1cc(C(=O)N/N=C/c2ccc(O)c(O)c2O)nn1 | SIRT6 | enzyme activity | inhibitor | fluorescence | 100 µM | remaining activity | 51.3% |
| Cn1c2c(c3ccc(Cl)c(Cl)c31)C(C#N)C1(CCNCC1)NC2=O (racemic) | PBK | thermal stability |  | DSF | 10 µM | ΔTm | -0.9 °C |
| Nc1nonc1-n1cc(C(=O)N/N=C/c2cccnc2)nn1 | SIRT6 | enzyme activity | inhibitor | fluorescence | 100 µM | remaining activity | 26% |
| NC(=O)c1ccc(C(=O)NOCc2ccc(Cl)cc2)cc1 | SIRT6 | enzyme activity | inhibitor | fluorescence | 100 µM | inhibition | 79.5% |
| Nc1nonc1-n1cc(C(=O)N/N=C/c2cccc(O)c2O)nn1 | SIRT6 | enzyme activity | inhibitor | fluorescence | 100 µM | remaining activity | 27.2% |
| NS(=O)(=O)c1ccc(C(=O)NOCc2ccccc2)cc1 | SIRT6 | enzyme activity | inhibitor | fluorescence | 100 µM | inhibition | 47.4% |
| Cn1c2c(c3ccc(Cl)c(Cl)c31)C(C#N)C1(CCCC1)NC2=O (centres unmarked) | PBK | thermal stability |  | DSF | 10 µM | ΔTm | 0 °C |
